Measurements of several laboratories.
Lines come from different studies, so protocols differ.
Target: Serine/threonine-protein kinase PAK 2 (PAK2, Homo sapiens, UniProt Q13177)

Compound	test	conditions	remaining binding
C[C@H]1CCN(c2nccc(-c3cnn4ncccc34)n2)C1	binding	1 µM	59%
CCN1CCN(Cc2ccc(C(=O)Nc3ccc(C)c(Oc4ccc5c(c4)CC(=O)N5)c3)cc2C(F)(F)F)CC1	binding, competition with immobilised ligand	1 µM	100%
Cc1c(C(=O)O)cc(-c2ccc(C3CCNCC3)cc2)c2ccc(-c3ccc(C(F)(F)F)cc3)cc12	cell-free assay, competition with immobilised ligand	1 µM	100%
COc1cnc(Nc2cccc(S(N)(=O)=O)c2)nc1N1CCN(c2ccccc2)C(=O)C1	binding, competition with immobilised ligand	1 µM	83%
COc1ccnn2ncc(-c3ccnc(N(C)C)n3)c12	binding	1 µM	78%
O=C(c1ccc(Nc2ncc(Cl)c(-c3cc4ccccc4s3)n2)cc1)N1CCC(N2CCCC2)CC1	binding, competition with immobilised ligand	1 µM	59%
CCCCN(CCCC)C(=O)CN1C[C@@H](c2cc(OC)c3c(c2)OCO3)[C@H](C(=O)O)[C@H]1CC(C)(C)CCC	cell-free assay, competition with immobilised ligand	1 µM	83.5%
CN(CCCC(F)(F)F)c1nccc(-c2cnn3ncccc23)n1	binding	1 µM	100%
COc1cc(-c2cn(C3CCc4c(F)cccc4N(CC(F)(F)F)C3=O)nn2)ccc1-n1cnc(C)c1 (stereo not drawn)	cell-free assay, competition with immobilised ligand	1 µM	91%
Nc1ncc2c(n1)-c1c([nH]c3ccc(C#CC4CC4)cc13)CCCC2	binding, competition with immobilised ligand	1 µM	33%
CCS(=O)(=O)c1cc2cc(C[C@](O)(CC(C)(C)c3ccc(F)cc3C(N)=O)C(F)(F)F)[nH]c2cn1	cell-free assay, competition with immobilised ligand	1 µM	86%
COc1cnc(Nc2cccc(S(N)(=O)=O)c2)nc1N1CCN(c2ccccc2)CC1	binding, competition with immobilised ligand	1 µM	100%
O=C(NCCCN1CCOCC1)c1ccc(Nc2ncc(Cl)c(-c3ccc(Cl)s3)n2)cc1	binding, competition with immobilised ligand	1 µM	90%
C[C@@H]1CN(c2ccc3ncc(-c4ccc5[nH]nc(C6CC6)c5c4)n3n2)C[C@H](C)O1	binding, competition with immobilised ligand	50 nM	76%
c1cnn2ncc(-c3ccnc(N4CCC45COC5)n3)c2c1	binding	1 µM	70%
O=C(NCC1CCOCC1)c1n[nH]cc1NC(=O)c1c(F)cccc1F	binding, competition with immobilised ligand	1 µM	60%
N[C@@H]1CCN(c2nccc(-c3cnn4ncccc34)n2)C1	binding	1 µM	100%
CNC(=O)c1ccc(Nc2ncc(C(F)(F)F)c(NCc3nccnc3N(C)S(C)(=O)=O)n2)cc1	cell-free assay, competition with immobilised ligand	0.1 µM	72%
CN(C)c1nccc(-c2cnn3ncccc23)n1	binding	1 µM	64%
CC(C)(C)c1ccc(-c2nc(CBr)nn2-c2cccc(O)c2)cc1	cell-free assay, competition with immobilised ligand	10 µM	100%
CN(C)CC#Cc1ccc(OCCCc2sc(N3CCc4cccc(C(=O)Nc5nc6ccccc6s5)c4C3)nc2C(=O)O)c(F)c1	cell-free assay, competition with immobilised ligand	1 µM	93%
CC1CCCN1c1nccc(-c2cnn3ncccc23)n1 (stereo not drawn)	binding	1 µM	100%
O=C(N[C@H]1CCCCC/C=C\C2C[C@@]2(C(=O)O)NC(=O)[C@@H]2C[C@@H](Oc3ccncc3)CN2C1=O)OC1CCCC1 (stereo partly drawn)	binding, competition with immobilised ligand	1 µM	79%
O=C(NCCCN1CCOCC1)c1ccc(Nc2nccc(-c3cc4ccccc4s3)n2)cc1	binding, competition with immobilised ligand	1 µM	100%
